The structures appear in SMILES notation.

Common to all, as to format: functional, organism-based
For experiment [1], the system named is Mycobacterium tuberculosis. As to the kind of experiment: Ability to inhibit 100%growth against Mycobacterium tuberculosis H37Rv in Youman's medium with 10% bovine serum. Summed up: (§1)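 H37Rv from a 14-day Youman's culture was inoculated as a loopful floated on Youman's medium with 10% (v/v) freshly prepared bovine serum. The medium held a range of compound concentrations. Controls held medium or ethylene glycol. Tubes were sealed and held at 37 °C. Growth was compared with controls and scored at 21 days.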

The subject of experiment [2] is Mycobacterium tuberculosis. As to the kind of experiment: Ability to inhibit partial growth (50+/-10%) against Mycobacterium tuberculosis H37Rv in Youman's medium with 10% bovine serum. Summed up: as §1
Experiment [3] deals with Mycobacterium tuberculosis. As to the kind of experiment: Ability to inhibit 100%growth against Mycobacterium tuberculosis H37Rv in Youman's medium. The procedure, abridged: (§2)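 M. tuberculosis H37Rv was kept on Petrik's solid medium. A 3-mm loopful of a 14-day culture grown in Youman's medium was floated on 5.0 mL of Youman's (nonprotein) medium holding a range of compound concentrations diluted from stocks. Controls held medium or ethylene glycol. Tubes were sealed with paraffin and held at 37 °C. Growth was compared with controls weekly and scored at 21 days, in triplicate.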

The test system of experiment [4] is Mycobacterium tuberculosis. As to the kind of experiment: Ability to inhibit partial growth (50+/-10%) against Mycobacterium tuberculosis H37Rv in Youman's medium. The procedure, abridged:
as §2

Experiment [5] relates to Mycobacterium tuberculosis. Put plainly: Ability to inhibit 100% growth against Mycobacterium tuberculosis strain no :14029. Summed up:
(§3)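 Clinical isolates (INH-resistant nos. 22443 and 312; streptomycin-resistant no. 14029) were kept on Lowenstein-Jensen or Petrik's medium, then moved to Youman's medium. 14-day cultures were inoculated into tubes holding a range of compound concentrations in Youman's medium. Controls held medium, ethylene glycol, INH and streptomycin. Tubes were sealed with paraffin and held at 37 °C for 4 weeks. Growth was compared with controls weekly and scored at 28 days, in triplicate.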

Experiment [6] relates to Mycobacterium tuberculosis. As to the kind of experiment: Ability to inhibit partial growth (50+/-10%) against Mycobacterium tuberculosis strain no: 14029 in Youman's medium. Summed up: as §3
In experiment [7] the test system is Mycobacterium tuberculosis. Put plainly: Ability to inhibit 100%growth against Mycobacterium tuberculosis strain no: 312 in Youman's medium. Summed up:
as §3

In experiment [8] the test system is Mycobacterium tuberculosis. As to the kind of experiment: Ability to inhibit partial growth (50+/-10%) against Mycobacterium tuberculosis strain no: 312 in Youman's medium. The procedure, abridged: as §3
Experiment [9] concerns Mycobacterium tuberculosis. Put plainly: Ability to inhibit partial growth (50+/-10%) against Mycobacterium tuberculosis strain no: 22443 in Youman's medium. Summed up:
as §3

Experiment [10] concerns Mycobacterium tuberculosis. As to the kind of experiment: Ability to inhibit 100%growth against Mycobacterium tuberculosis strain no: 22443 in Youman's medium. The procedure, abridged:
as §3

`NNC(=O)CNc1ccc2ncccc2c1`: the Concentration in experiment [1] was 100 µg/mL; in [2], 50 µg/mL; in experiment [3], 100 µg/mL; in experiment [4], 25 µg/mL.
For the compound `O=C(O)CNc1ccc2ccccc2c1`, the Concentration came to 1000 µg/mL in experiment [3] and 100 µg/mL in [4].
In the case of `NNC(=O)CNc1ccc2ccccc2c1`, the Concentration in [1] came to 50 µg/mL; in [2], 10 µg/mL; in experiment [3], 1 µg/mL; in [4], 0.5 µg/mL.
Taken in the same sequence, the figures for `CC(Nc1ccc2ccccc2c1)C(=O)NN` (stereo unspecified) were 50 µg/mL, 10 µg/mL, 1 µg/mL and 0.5 µg/mL.
As to `CN[C@@H]1[C@H](O[C@H]2[C@H](O[C@H]3[C@H](O)[C@@H](O)[C@H](N=C(N)N)[C@@H](O)[C@@H]3N=C(N)N)O[C@@H](C)[C@]2(O)C=O)O[C@@H](CO)[C@H](O)[C@H]1O`, the Concentration in experiment [5] came out at 2500 µg/mL; in [6], 1000 µg/mL.
As to `COc1ccc2cc(NC(C)C(=O)NN)ccc2c1` (stereo unspecified), the Concentration in experiment [1] came out at 100 µg/mL; in [2], 50 µg/mL; in [3], 50 µg/mL; in [4], 10 µg/mL.
On to `CC(CC(=O)NN)Nc1ccc2ccccc2c1` (stereo unspecified), for which the Concentration in experiment [1] stood at 100 µg/mL; in [2] it was 50 µg/mL; in experiment [3], 10 µg/mL; in experiment [4], 5 µg/mL.
Take `CN(CC(=O)NN)c1ccc2ccccc2c1`: the Concentration in experiment [1] was 50 µg/mL; in experiment [2] it was 10 µg/mL; in experiment [3], 10 µg/mL; in [4], 2 µg/mL.
Turning to `CN(CC(=O)N/N=C/c1ccncc1)c1ccc2ccccc2c1`, the Concentration was 100 µg/mL in experiment [1], 10 µg/mL in experiment [2], 10 µg/mL in experiment [3] and 1 µg/mL in experiment [4].
Consider `COc1ccc2cc(NCC(=O)NN)ccc2c1`, for which the Concentration in experiment [1] is 50 µg/mL; in experiment [2], 10 µg/mL; in [3] it was 10 µg/mL; in experiment [4], 5 µg/mL.
As to `CC(CC(=O)NN)Nc1ccc2ncccc2c1` (stereo unspecified), the Concentration was determined as 150 µg/mL in experiment [1], 100 µg/mL in [2], 100 µg/mL in [3] and 50 µg/mL in experiment [4].
As for `NNC(=O)c1ccncc1`, the Concentration in experiment [7] worked out at 100 µg/mL; in experiment [8] it was 50 µg/mL; in [9], 100 µg/mL; in experiment [1], 1 µg/mL; in experiment [2], 0.5 µg/mL; in [3] it was 1 µg/mL. Also, the results for the Concentration in experiment [4] and in experiment [10] were 0.1 µg/mL and 150 µg/mL, respectively.
Take `O=C(O)CNc1ccc2ncccc2c1`: the Concentration came to 100 µg/mL in experiment [1], 50 µg/mL in [2], 100 µg/mL in experiment [3] and 10 µg/mL in experiment [4].
`O=C(CNc1ccc2ccccc2c1)N/N=C/c1ccncc1`: the Concentration is 100 µg/mL in [1], 10 µg/mL in experiment [2], 1 µg/mL in experiment [3] and 0.5 µg/mL in experiment [4].

Source of the values: ChEMBL document CHEMBL1124611, “Synthesis and antitubercular activity of N-(2-naphthyl)glycine hydrazide analogues” (J Med Chem, 1989).
